Consider 15 compounds from ChEMBL document CHEMBL4145587, “Peniisocoumarins A-J: Isocoumarins from Penicillium commune QQF-3, an Endophytic Fungus of the Mangrove Plant Kandelia candel” (J Nat Prod, 2018).

Each structure is given as a SMILES string. The source made the active and inactive calls. The rule behind the calls is not given here.

In test [1] the test system is Saccharomyces cerevisiae. The test is described as follows: Inhibition of Saccharomyces cerevisiae alpha-glucosidase at 200 uM using p-nitrophenyl-glycoside as substrate incubated for 20 mins followed by substrate addition measured immediately relative to control. In outline:
(§1)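 Yeast α-glucosidase from S. cerevisiae, from an enzyme stock of 2.0 units/mL, in 0.01 M potassium phosphate buffer at pH 7.0. Sample in DMSO was preincubated with enzyme for 20 min at 37 °C. p-Nitrophenyl glycoside (3 mg/mL stock) was then added and A410 read immediately at 37 °C. Inhibition % = (B−S)/B×100, with B as the DMSO blank. Screened at 200 μM; compounds above 45% inhibition went on to IC50. Triplicates.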

Test [2] in a line: Inhibition of Saccharomyces cerevisiae alpha-glucosidase using p-nitrophenyl-glycoside as substrate incubated for 20 mins followed by substrate addition measured immediately. In outline: as §1
Test [3] has as its target T1, Phosphotyrosine protein phosphatase (Mycobacterium tuberculosis) (UniProt A0A045ISB3).
T1 sequence (whole entry): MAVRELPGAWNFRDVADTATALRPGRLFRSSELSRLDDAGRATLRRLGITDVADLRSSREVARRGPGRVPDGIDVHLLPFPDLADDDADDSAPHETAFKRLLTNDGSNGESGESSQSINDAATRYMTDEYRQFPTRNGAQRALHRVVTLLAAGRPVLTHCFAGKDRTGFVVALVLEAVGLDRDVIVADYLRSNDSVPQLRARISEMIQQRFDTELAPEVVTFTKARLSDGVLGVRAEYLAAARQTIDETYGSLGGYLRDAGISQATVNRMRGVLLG
The test is described as follows: Inhibition of Mycobacterium tuberculosis H37Ra PTPB expressed in Escherichia coli BL21 (DE3) at 50 uM using p-nitrophenyl phosphate as substrate preincubated for 10 mins followed by substrate addition measured for 5 mins by spectrophotometric analysis. In outline: (§2)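 Triplicate wells; reaction buffer 50 mM Tris/100 mM NaCl, pH 7.0; p-nitrophenyl phosphate as substrate; oleanolic acid as positive control. Full details on enzyme overexpression, purification and assay are given in an earlier report.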

For test [4], the system named is A549. Briefly: Cytotoxicity against human A549 cells by MTT assay. Format: functional, cell-based. The procedure, abridged:
(§3)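 MTT read-out in human cell lines A549, HepG2, HeLa, MCF-7 and HEK293T. Compounds were tested at 100 μM. Other details follow a prior report.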

In test [5] the test system is HepG2. Briefly: Cytotoxicity against human HepG2 cells by MTT assay. Format: functional, cell-based. The procedure, abridged: as §3
The test system of test [6] is HeLa. Briefly: Cytotoxicity against human HeLa cells by MTT assay. Format: functional, cell-based. In outline:
as §3

Test [7] deals with MCF7. Briefly: Cytotoxicity against human MCF7 cells by MTT assay. Format: functional, cell-based. The procedure, abridged:
as §3

The test system of test [8] is HEK-293T. Briefly: Cytotoxicity against human HEK293T cells by MTT assay. Format: functional, cell-based. The procedure, abridged:
as §3
For orientation: Tetrazolium assays rely on reduction of a dye to a coloured formazan, in cell work by metabolically active cells.

Test [9] deals with T2, Phosphotyrosine protein phosphatase (Mycobacterium tuberculosis, UniProt A0A045ISB3).
T2 sequence (A0A045ISB3 whole entry): T1 sequence (whole entry)
Briefly: Inhibition of Mycobacterium tuberculosis H37Ra PTPB expressed in Escherichia coli BL21 (DE3) using p-nitrophenyl phosphate as substrate preincubated for 10 mins followed by substrate addition measured for 5 mins by spectrophotometric analysis. In outline: as §2

Broadly, the inhibition is the relative decrease from the control value, in per cent. The term IC50 denotes the concentration at which inhibition is half-maximal. Compound `COc1cc(O)c2c(=O)oc(C[C@@H](Cl)CO)cc2c1O` displayed an inhibition in [1] of 66%. For the same compound, half-maximal inhibition in test [2] (IC50) was put at 110 µM. Also, the inhibition entry in test [3] is “inactive”. Moreover, the result in test [4], in [5], in test [6], in test [7] and in test [8] was inactive.

Turning to `COc1cc(O)c2c(=O)oc(C[C@@H]3O[C@@H]3C(C)=O)cc2c1`, the inhibition in test [1] was 95%. Moreover, half-maximal inhibition in test [2] (IC50) was put at 38.1 µM. The inhibition result in test [3] was “inactive”. Besides, the result in test [4], in test [5], in test [6], in test [7] and in test [8] was inactive.

Regarding `C[C@H]1O[C@H](O[C@H]2[C@H](O)[C@@H](O)[C@@H](O[C@H]3[C@H](O)[C@@H](O)C(O)O[C@@H]3CO)O[C@@H]2CO)[C@H](O)[C@@H](O)[C@@H]1N[C@H]1C=C(CO)[C@@H](O)[C@H](O)[C@H]1O` (stereo partly specified) [ACARBOSE], the inhibition in test [1] turned out to be 19%. Further, in [2], the IC50 was 478 µM.

In turn, `COc1cc(O)c2c(=O)oc(C[C@H](C)O)cc2c1` had an inhibition in test [1] of 33%. For the same compound, in [3], the inhibition result was “inactive”. Besides, the result in test [4], in [5], in [6], in [7] and in test [8] was inactive.

In turn, `COc1cc(O)c2c(=O)oc(C[C@@H](O)CO)cc2c1O` gave an inhibition in test [1] of 83%. In [2], this compound returned an IC50 of 78.1 µM. Moreover, the inhibition result in test [3] was “inactive”. Besides, the outcome in test [4], in [5], in test [6], in test [7] and in test [8] was inactive.

In turn, `COc1cc(O)c2c(=O)oc(C[C@@H](O)CC(C)=O)cc2c1` gave an inhibition in test [1] of 38%. Moreover, the inhibition entry in [3] is “inactive”. The result in [4], in test [5], in [6], in test [7] and in [8] was inactive.

`COC(=O)[C@@H]1[C@H](C(=O)OC)[C@@H](c2cc3cc(OC)cc(O)c3c(=O)o2)[C@H]1c1cc2cc(OC)cc(O)c2c(=O)o1` had an inhibition in test [1] of 18%. Also, the inhibition entry in test [3] is “inactive”. In addition, the result in test [4], in test [5], in test [6], in [7] and in test [8] was inactive.

`CC1(C)CC[C@]2(C(=O)O)CC[C@]3(C)C(=CC[C@@H]4[C@@]5(C)CC[C@H](O)C(C)(C)[C@@H]5CC[C@]43C)[C@@H]2C1` [OLEANOLIC_ACID]: in [9], the IC50 came to 22.1 µM.

In test [1], `COc1cc(O)c2c(=O)oc(C[C@@H](O)C(Cl)Cl)cc2c1` had an inhibition of 69%. In addition, inhibition in test [2] was half-maximal at 102 µM (IC50). Besides, the inhibition result in test [3] was “inactive”. The result in [4], in test [5], in [6], in test [7] and in [8] was inactive.

In test [1], `COc1cc(O)c2c(=O)oc(C[C@@H](O)C(Cl)Cl)cc2c1O` came in with an inhibition of 91%. Besides, the IC50 in [2] was 45.1 µM. In test [3], the inhibition result was “inactive”. For the same compound, the result in [4], in test [5], in [6], in test [7] and in test [8] was inactive.

In turn, `COc1cc(O)c2c(=O)oc(C[C@@H](O)CO)cc2c1` yielded an inhibition in [1] of 43%. Further, in test [3], the inhibition result is “inactive”. For the same compound, the result in test [4], in test [5], in test [6], in [7] and in [8] was inactive.

The compound `COC(=O)[C@@H]1[C@H](C(=O)OC)[C@H](c2cc3cc(OC)cc(O)c3c(=O)o2)[C@@H]1c1cc2cc(OC)cc(O)c2c(=O)o1` returned an inhibition in [1] of 23%. In test [3], the inhibition result is “inactive”. Further, the result in test [4], in [5], in test [6], in test [7] and in test [8] was inactive.

Consider `C[C@H](O)Cc1cc2c(O)c(O)cc(O)c2c(=O)o1`, for which the inhibition in test [1] was 91%. Also, the IC50 in test [2] was found to be 40.5 µM; in [9] it was 20.7 µM. In addition, the result in [4], in test [5], in test [6], in [7] and in test [8] was inactive.

In test [1], `COc1cc(O)c2c(=O)oc(C[C@@H](Cl)CO)cc2c1` returned an inhibition of 58%. The same compound showed an IC50 in test [2] of 158 µM. The inhibition result in test [3] is “inactive”. Also, the outcome in test [4], in test [5], in [6], in test [7] and in test [8] was inactive.

In turn, `COc1cc(O)c2c(=O)oc(C[C@@H](O)CCl)cc2c1` yielded an inhibition in test [1] of 41%. In test [3], the inhibition result is “inactive”. Also, the outcome in test [4], in test [5], in [6], in test [7] and in test [8] was inactive.
